Results taken from ChEMBL document CHEMBL1154841, “Cytotoxic triterpene dilactones from the stems of Kadsura ananosma” (J Nat Prod, 2010).
pIC50: −log10 of the molar value.

Legend:
Type in all cases: functional, cell-based
[1] = tested on: HL-60; experiment: Cytotoxicity against human HL60 cells after 48 hrs by MTT assay; conditions: HL-60, 48 h
Method in brief: (§1)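 Cells grown in RPMI-1640 or DMEM with 10% fetal bovine serum, 37 °C, 5% CO2. Seeded at 1 × 10^5 cells/mL; adherent lines attached 12 h before dosing, suspension cells (HL-60) seeded at dosing. Compound given at various concentrations in triplicate for 48 h; 10-hydroxycamptothecin positive control. MTT 4 h at 37 °C, lysis in 20% SDS-50% DMF, formazan read at 595 nm.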

[2] = tested on: SMMC-7721; experiment: Cytotoxicity against of human SMMC7721 cells after 48 hrs by MTT assay; conditions: SMMC-7721, 48 h; method in brief: as §1
[3] = tested on: A549; experiment: Cytotoxicity against human A549 cells after 48 hrs by MTT assay; conditions: A549, 48 h; method in brief: as §1
[4] = tested on: PANC-1; experiment: Cytotoxicity against human PANC1 cells after 48 hrs by MTT assay; conditions: PANC-1, 48 h; method in brief: as §1
[5] = tested on: SK-BR-3; experiment: Cytotoxicity against human SK-BR-3 cells after 48 hrs by MTT assay; conditions: SK-BR-3, 48 h; method in brief: as §1

C=C1C([C@@H](C)[C@H]2CC=C(C)C(=O)O2)=CC[C@]2(C)[C@H]1C[C@]1(O)C=C3C=CC(=O)OC(C)(C)[C@@H]3[C@H](OC(C)=O)C[C@@H]21 [LOGIPEDLACTONE J]
pIC50 [1]: 5.70 | pIC50 [2]: < 5.00 | pIC50 [3]: < 5.00 | pIC50 [4]: 5.28 | pIC50 [5]: 5.55

C=C1C([C@@H](C)[C@H]2CC=C(C)C(=O)O2)=CC[C@]2(C)[C@H]1C[C@]1(O)C=C3C=CC(=O)OC(C)(C)[C@@H]3CC[C@@H]21 [LONGIPEDLACTONE A]
pIC50 [1]: 5.46 | pIC50 [2]: < 5.00 | pIC50 [3]: < 5.00 | pIC50 [4]: < 5.00 | pIC50 [5]: < 5.00

C=C1C([C@@H](C)[C@H]2CC=C(C)C(=O)O2)=CC[C@]2(C)[C@H]1C[C@]1(O)[C@H]3O[C@]34C=CC(=O)OC(C)(C)[C@@H]4CC[C@@H]21 [LONGIPEDLACTONE D]
pIC50 [1]: < 5.00 | pIC50 [2]: < 5.00 | pIC50 [3]: < 5.00 | pIC50 [4]: < 5.00 | pIC50 [5]: < 5.00

C=C1C([C@@H](C)[C@H]2CC=C(C)C(=O)O2)=CC[C@]2(C)[C@H]1C[C@]1(O)C=C3C=CC(=O)OC(C)(C)[C@@H]3[C@H](O)C[C@@H]21 [LONGIPEDLACTONE F]
pIC50 [1]: 5.64 | pIC50 [2]: < 5.00 | pIC50 [3]: < 5.00 | pIC50 [4]: 5.06 | pIC50 [5]: 5.13

C=C1C([C@@H](C)[C@H]2CC=C(C)C(=O)O2)=CC[C@]2(C)[C@H]1C[C@]1(O)[C@H]3O[C@]34C=CC(=O)OC(C)(C)[C@@H]4[C@H](O)C[C@@H]21 [LONGIPEDLACTONE G]
pIC50 [1]: < 5.00 | pIC50 [2]: < 5.00 | pIC50 [3]: < 5.00 | pIC50 [4]: < 5.00 | pIC50 [5]: < 5.00

C=C1[C@@H]2C[C@]3(O)[C@H]4O[C@]45C=CC(=O)OC(C)(C)[C@@H]5[C@H](O)C[C@H]3[C@]2(C)CC[C@@]1(O)[C@@H](C)[C@H]1CC=C(C)C(=O)O1 [LONGIPEDLACTONE I]
pIC50 [1]: < 5.00 | pIC50 [2]: < 5.00 | pIC50 [3]: < 5.00 | pIC50 [4]: < 5.00 | pIC50 [5]: < 5.00

C=C1[C@H]([C@@H](C)[C@H]2CC=C(C)C(=O)O2)CC[C@@]2(C)[C@@H]3C[C@@H](OC(C)=O)[C@H]4C(C)(C)OC(=O)C[C@H]5OO[C@]3(C[C@@H]12)C[C@]54O [LONGIPEDLACTONE K]
pIC50 [1]: < 5.00 | pIC50 [2]: < 5.00 | pIC50 [3]: < 5.00 | pIC50 [4]: < 5.00 | pIC50 [5]: < 5.00

C=C1[C@H]([C@@H](C)[C@H]2CC=C(C)C(=O)O2)CC[C@]2(C)[C@H]1C[C@]1(O)C=C3C=CC(=O)OC(C)(C)[C@@H]3[C@H](OC(C)=O)C[C@@H]21 [LONGIPEDLACTONE L]
pIC50 [1]: 5.14 | pIC50 [2]: < 5.00 | pIC50 [3]: < 5.00 | pIC50 [4]: < 5.00 | pIC50 [5]: < 5.00

C=C1[C@@H]2C[C@]3(O)C=C4C=CC(=O)OC(C)(C)[C@@H]4[C@H](OC(C)=O)C[C@H]3[C@]2(C)CC[C@@]1(O)[C@@H](C)[C@H]1CC=C(C)C(=O)O1 [LONGIPEDLACTONE M]
pIC50 [1]: 5.39 | pIC50 [2]: < 5.00 | pIC50 [3]: < 5.00 | pIC50 [4]: < 5.00 | pIC50 [5]: < 5.00

C=C1C([C@@H](C)[C@H]2CC=C(C)C(=O)O2)=CC[C@]2(C)[C@H]1C[C@]1(O)[C@H]3O[C@]34C=CC(=O)OC(C)(C)[C@@H]4[C@H](OC(C)=O)C[C@@H]21 [LONGIPEDLACTONE N]
pIC50 [1]: < 5.00 | pIC50 [2]: < 5.00 | pIC50 [3]: < 5.00 | pIC50 [4]: < 5.00 | pIC50 [5]: < 5.00

C=C1[C@@H]2C[C@]3(O)[C@H]4O[C@]45C=CC(=O)OC(C)(C)[C@@H]5[C@H](OC(C)=O)C[C@H]3[C@]2(C)CC[C@@]1(O)[C@@H](C)[C@H]1CC=C(C)C(=O)O1 [LONGIPEDLACTONE P]
pIC50 [1]: < 5.00 | pIC50 [2]: < 5.00 | pIC50 [3]: < 5.00 | pIC50 [4]: < 5.00 | pIC50 [5]: < 5.00
